Non-standard residues stand in square brackets, D forms with d. Residues, ends and D or L forms follow the SMILES beside them. pT = C[C@@H](OP(=O)(O)O)[C@H](N)C(=O)O; pS = N[C@@H](COP(=O)(O)O)C(=O)O
Tests used:
[1] = biological target: T1, wt-arr2_1-418 (full-length human arrestin-2) (Homo sapiens, UniProt P49407); assay: Isothermal titration calorimetry; assay type: binding
Procedure, shortened: (§1)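 Untagged protein from E. coli BL21, purified by ammonium sulfate precipitation, heparin affinity and size exclusion. ITC at 283K in 10 mM NaH2PO4 pH 7.0, 100 mM NaCl: cell arrestin-2 0.01 mM, syringe test peptide 0.5 mM. 13 injections of 15 ul, 210 s apart, up to 2-fold peptide excess. Peptide dilution heats into buffer run as control. Isotherms fitted to one-site, 1:1 model.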

[2] = biological target: T2, tr-arr2_1-382 (truncated human arrestin-2 mutant) (Homo sapiens, UniProt P49407); assay: Isothermal titration calorimetry; assay type: binding
Procedure, shortened: as §1

[3] = biological target: truncated human arrestin-2 mutant comprised of residues 1-382 (tr-arr2_(1-382)) (human) (UniProt P49407); assay: ITC
[4] = biological target: wild-type human arrestin-2 (wt-arr2_(1-418)) (human) (UniProt P49407); assay: ITC
[5] = biological target: T1, wt-arr2_1-418 (full-length human arrestin-2); assay: Transferred NOESY NMR of arrestin-peptide mixture, full-length arrestin-2; assay type: binding; conditions: 0.1 mM wt-arr2_1-418, 1 mM peptide (1:10), pH 6.9-7.1, 10°C, 600 MHz
[6] = biological target: T2, tr-arr2_1-382 (truncated human arrestin-2 mutant); assay: Transferred NOESY NMR of arrestin-peptide mixture, truncated arrestin-2; assay type: binding; conditions: 0.1 mM tr-arr2_1-382, 1 mM peptide (1:10), pH 6.9-7.1, 10°C, 600 MHz
arrestin-2 = conditions: doubly phosphorylated Thr419-ASN439 peptide of CB1 C-terminus; cited from earlier work
[7] = ITC, 283K, 10 mM NaH2PO4 pH 7.0, 100 mM NaCl

T1 sequence (P49407 whole entry): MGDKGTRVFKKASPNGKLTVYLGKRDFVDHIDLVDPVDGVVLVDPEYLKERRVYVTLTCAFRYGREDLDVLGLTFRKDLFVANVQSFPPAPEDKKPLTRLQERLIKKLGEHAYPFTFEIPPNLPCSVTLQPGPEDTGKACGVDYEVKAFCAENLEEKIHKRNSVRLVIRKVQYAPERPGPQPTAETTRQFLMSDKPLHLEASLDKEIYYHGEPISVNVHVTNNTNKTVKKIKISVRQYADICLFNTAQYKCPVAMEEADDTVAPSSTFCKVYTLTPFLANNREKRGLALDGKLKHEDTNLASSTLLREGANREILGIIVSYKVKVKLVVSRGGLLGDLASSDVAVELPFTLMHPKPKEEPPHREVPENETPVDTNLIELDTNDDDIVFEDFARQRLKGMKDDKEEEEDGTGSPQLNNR
T2 sequence (P49407 1-382, change not shown): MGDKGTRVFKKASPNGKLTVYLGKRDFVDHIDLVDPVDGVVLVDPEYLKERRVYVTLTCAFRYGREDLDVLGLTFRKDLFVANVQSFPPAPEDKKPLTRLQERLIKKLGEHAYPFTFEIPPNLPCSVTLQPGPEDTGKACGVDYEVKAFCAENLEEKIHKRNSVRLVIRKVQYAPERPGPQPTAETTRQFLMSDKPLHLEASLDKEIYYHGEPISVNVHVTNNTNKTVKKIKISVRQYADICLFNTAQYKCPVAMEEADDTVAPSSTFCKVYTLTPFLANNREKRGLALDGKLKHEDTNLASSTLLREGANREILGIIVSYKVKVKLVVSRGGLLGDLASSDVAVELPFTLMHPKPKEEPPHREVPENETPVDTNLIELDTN
Chain of wild-type human arrestin-2 (wt-arr2_(1-418)) (human) (P49407 whole entry): as the sequence (P49407 whole entry) above
Chain of truncated human arrestin-2 mutant comprised of residues 1-382 (tr-arr2_(1-382)) (human) (P49407 1-382, change not shown): as the sequence (P49407 1-382, change not shown) above

## CC[C@H](C)[C@H](NC(=O)[C@H](CCCCN)NC(=O)[C@@H](NC(=O)[C@@H](N)[C@@H](C)O)C(C)C)C(=O)N[C@@H](C)C(=O)N[C@@H](CCCCN)C(=O)N[C@H](C(=O)N[C@H](C(=O)N[C@@H](CCSC)C(=O)N[C@@H](COP(=O)(O)O)C(=O)N[C@H](C(=O)N[C@@H](COP(=O)(O)O)C(=O)N[C@H](C(=O)N[C@@H](CC(=O)O)C(=O)N[C@H](C(=O)N[C@@H](COP(=O)(O)O)C(=O)N[C@@H](C)C(=O)N[C@@H](CCC(=O)O)C(=O)N[C@@H](C)C(=O)N[C@@H](CC(C)C)C(=O)O)[C@@H](C)OP(=O)(O)O)[C@@H](C)O)C(C)C)[C@@H](C)OP(=O)(O)O)C(C)C [CB1^5P454-473] (H-TVKIAKV[pT]M[pS]V[pS]TD[pT][pS]AEAL-OH)
[1]
  Kd: ~116 µM
[2]
  Kd: ~2.2 µM

## CB1^5P_(454-473), pentaphosphorylated peptide mimicking residues 454-473 of CB1
[3]
  Kd: 2.2 µM
[4]
  Kd: 116 µM

## TVKIAKVTMSVSTDTSAEAL [CB1_454-473]
[1]; [7]
  interaction by ITC: no indication of an interaction
[2]; [7]
  interaction by ITC: no indication of an interaction
[5]
  nOe change on addition of arrestin / interaction: no additional peaks in the nOe spectra compared to the free peptide spectrum suggesting little or no interaction
[6]
  nOe change on addition of arrestin / interaction: no additional peaks in the nOe spectra compared to the free peptide spectrum suggesting little or no interaction

## doubly phosphorylated version of a peptide corresponding to residues Thr419-ASN439 of the CB1 C-terminus: doubly phosphorylated peptide corresponding to residues Thr419-ASN439 of the CB1 C-terminus, responsible for desensitization
arrestin-2
  binding and bound conformation: binds to arrestin-2 and adopts helical conformations in the vicinity of the phosphorylated residues

Source: PMC3634367 (Biochemistry, 2011)
